# In ChEMBL document CHEMBL4368909, “Identification of Dihydrofuro[3,4- d]pyrimidine Derivatives as Novel HIV-1 Non-Nucleoside Reverse Transcriptase Inhibitors with Promising Antiviral Activities and Desirable Physicochemical Properties” (J Med Chem, 2019):
# Tests used:
# [1] = system: MT4; experiment: Cytotoxicity against human MT4 cells after 5 days by MTT assay; assay type: cell-based; settings: mt4, 120 h
# [2] = system: Human immunodeficiency virus 1; experiment: Resistance factor, ratio of EC50 for HIV1 harboring reverse transcriptase Y188L mutant to EC50 for wild type HIV1; assay type: functional
# Outline: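 The resistance factor is the EC50 against the mutant strain divided by the EC50 against wild-type HIV-1. Both were measured in MT-4 cells by MTT read-out of protection from virus-induced cytopathicity.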
# [3] = target: Human immunodeficiency virus type 1 reverse transcriptase (Human immunodeficiency virus 1, UniProt Q72547); experiment: Inhibition of recombinant HIV1 reverse transcriptase using (DIG)-dUTP and biotin-labeled dNTPs as substrate after 1 hr by ELISA
# [4] = target: T1, Cytochrome P450 1A2 (Homo sapiens, UniProt P05177); experiment: Inhibition of CYP1A2 in human liver microsomes using phenacetin as substrate after 10 mins in presence of NADPH; assay type: ADME
# T1 sequence (P05177 whole entry): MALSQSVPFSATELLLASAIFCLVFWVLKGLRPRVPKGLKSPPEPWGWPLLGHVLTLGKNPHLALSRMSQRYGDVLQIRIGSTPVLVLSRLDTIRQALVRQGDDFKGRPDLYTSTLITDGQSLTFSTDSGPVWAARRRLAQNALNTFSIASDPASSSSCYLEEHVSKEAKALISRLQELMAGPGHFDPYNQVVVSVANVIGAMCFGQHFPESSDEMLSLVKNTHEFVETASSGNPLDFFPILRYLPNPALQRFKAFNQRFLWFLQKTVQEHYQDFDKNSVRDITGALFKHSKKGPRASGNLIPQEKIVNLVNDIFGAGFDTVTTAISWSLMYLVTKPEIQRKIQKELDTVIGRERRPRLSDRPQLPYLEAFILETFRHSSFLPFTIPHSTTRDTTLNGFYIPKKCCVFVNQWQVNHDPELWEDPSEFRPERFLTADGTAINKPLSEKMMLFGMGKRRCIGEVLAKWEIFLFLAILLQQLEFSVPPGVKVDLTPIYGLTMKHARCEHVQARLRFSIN
# [5] = target: Cytochrome P450 2C19 (Homo sapiens, UniProt P33261); experiment: Inhibition of CYP2C19 in human liver microsomes using S-mephenytoin as substrate after 10 mins in presence of NADPH; assay type: ADME
# [6] = target: Cytochrome P450 2D6 (Homo sapiens, UniProt P10635); experiment: Inhibition of CYP2D6 in human liver microsomes using dextromethorphan as substrate after 10 mins in presence of NADPH; assay type: ADME
# [7] = AUC (0 to infinity) in Wistar rat at 2 mg/kg, iv by LC-MS/MS analysis; assay type: ADME, organism-based; set-up: dose 2 mg/kg, time infinity, route intravenous; settings: in vivo
# Outline: (§1)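 Male/unspecified Wistar rats given one dose, 2 mg/kg intravenously or 20 mg/kg orally; plasma concentration–time profiles followed; PK parameters reported as mean ± SD, n = 5.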
# [8] = Oral bioavailability in Wistar rat at 20 mg/kg by LC-MS/MS analysis; assay type: ADME, organism-based; settings: in vivo; outline: as §1
# [9] = Acute toxicity in Kunming mouse assessed as mortality at 800 mg/kg, po measured after 2 weeks; assay type: organism-based; settings: in vivo, 336 h
# Outline: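 Kunming mice received a single intragastric dose of 800 mg/kg. Deaths and behaviour were observed over 2 weeks and compared with a control group.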
# [10] = Sub-acute toxicity in Kunming mouse assessed as behavior abnormalities at 50 mg/kg/day, po administered for 2 weeks by hematoxylin and eosin staining-based assay; assay type: organism-based; settings: in vivo, 336 h
# Outline: (§2)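 Mice were dosed orally at 50 mg/kg/day for 2 weeks and observed for behavioural abnormalities during treatment. Organs were then examined by hematoxylin–eosin staining.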
# [11] = Sub-acute toxicity in Kunming mouse assessed as effect on kidneys at 50 mg/kg/day, po administered for 2 weeks by hematoxylin and eosin staining-based assay; assay type: organism-based; settings: in vivo, 336 h; outline: as §2
# Sequence of Cytochrome P450 2D6 (P10635 whole entry): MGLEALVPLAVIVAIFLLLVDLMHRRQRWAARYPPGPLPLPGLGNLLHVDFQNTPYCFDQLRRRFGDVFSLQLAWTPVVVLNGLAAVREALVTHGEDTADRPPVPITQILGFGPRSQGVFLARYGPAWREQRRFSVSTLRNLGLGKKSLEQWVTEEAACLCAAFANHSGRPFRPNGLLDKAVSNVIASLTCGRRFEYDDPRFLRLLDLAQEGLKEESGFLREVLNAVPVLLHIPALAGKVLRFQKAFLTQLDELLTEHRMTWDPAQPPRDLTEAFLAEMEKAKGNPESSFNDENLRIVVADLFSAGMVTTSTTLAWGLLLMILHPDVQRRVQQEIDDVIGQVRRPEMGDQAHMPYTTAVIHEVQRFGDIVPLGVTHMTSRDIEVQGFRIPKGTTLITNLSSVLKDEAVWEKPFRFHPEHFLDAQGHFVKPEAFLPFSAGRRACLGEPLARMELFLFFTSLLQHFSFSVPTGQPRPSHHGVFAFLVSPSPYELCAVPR
# Sequence of Cytochrome P450 2C19 (P33261 whole entry): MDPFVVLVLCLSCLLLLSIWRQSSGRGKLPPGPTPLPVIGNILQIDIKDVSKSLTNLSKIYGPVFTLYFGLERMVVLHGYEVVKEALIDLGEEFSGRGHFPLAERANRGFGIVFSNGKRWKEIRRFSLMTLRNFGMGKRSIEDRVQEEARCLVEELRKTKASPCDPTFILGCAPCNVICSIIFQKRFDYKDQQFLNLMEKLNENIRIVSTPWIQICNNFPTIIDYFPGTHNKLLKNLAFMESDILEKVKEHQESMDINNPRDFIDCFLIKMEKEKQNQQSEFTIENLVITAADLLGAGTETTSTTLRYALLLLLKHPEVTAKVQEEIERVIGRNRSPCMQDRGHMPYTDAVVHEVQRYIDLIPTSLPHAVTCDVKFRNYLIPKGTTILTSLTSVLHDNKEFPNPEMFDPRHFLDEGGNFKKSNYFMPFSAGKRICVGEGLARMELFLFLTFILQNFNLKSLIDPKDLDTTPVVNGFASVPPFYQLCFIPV
smiles,measurement,setting,value
Cc1cc(C#N)cc(C)c1Oc1nc(NC2CCN(Cc3ccc(C(N)=O)cc3)CC2)nc2c1COC2,CC50,[1],> 250 µM
same,Ratio EC50,[2],5.3
same,IC50,[3],0.051 µM
same,IC50,[4],> 50 µM
same,IC50,[5],> 50 µM
same,IC50,[6],> 50 µM
same,AUC(0-inf),[7],543 ng·h/mL
same,F,[8],30.96%
same,Activity,[9],Non-Toxic
same,Activity,[10],Non-Toxic
same,Activity,[11],Non-Toxic
